Laboratory results: paper PMC4593655 (Bioorganic & medicinal chemistry, 2015)

How the values were obtained:
[1] = system: tubulin; experiment: Inhibition of colchicine binding to tubulin; conditions: data not presented
[2] = system: purified tubulin; experiment: Assembly of purified tubulin; assay type: biochemical; conditions: data not presented
[3] = system: NCI full panel of 60 cell lines; experiment: NCI 5-dose assay, full panel overview; assay type: cell-based, human; conditions: for CC50: Homo sapiens, 60 cell, read-out: pLC50 MG_MID (converted); for cytotoxicity in NCI screen: in words; for pTGI MG_MID: mean graph midpoint over all tested cell lines; for pTGI No. giving positive results: number of cell lines for which TGI ≤100 μM; for cellular lines with 50% growth inhibition at submicromolar concentrations: number of cell lines of those tested
In short: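 Five-dose NCI standard protocol screen of test compound against 60 human tumour lines from nine cancer types. pGI₅₀, pTGI and pLC₅₀ are −log molar concentrations giving 50% net growth inhibition, total growth inhibition and 50% net cell death. MG_MID is the arithmetic mean over all tested lines. Counts give the lines with each value ≤100 μM. Where an effect was not reached, the highest tested concentration was used.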

[4] = system: K562 cells; experiment: Cell morphology under light microscopy; assay type: cell-based, human; conditions: K562, 48 h, 10 and 25 μM
In short: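 K562 cells, cultured in medium with 5% FBS, 100 U/mL penicillin and 100 μg/mL streptomycin at 37 °C under 5% CO₂, were seeded at 8 × 10³/well and exposed to test compound for 48 h alongside untreated control. Morphology was then examined by light microscopy at 200× magnification.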

[5] = system: K562 cells; experiment: Annexin V-FITC/PI staining flow cytometry; assay type: cell-based, human; conditions: 10 μM, 24 h
In short: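 K562 cells were grown in RPMI 1640 with 5% FBS and antibiotics at 37 °C in 5% CO₂, then exposed to test compound for 24 h. Cells were harvested, centrifuged at 800 rpm for 10 min and washed in PBS. 10⁵ cells per sample were stained with annexin V-FITC plus PI for 15 min in the dark. Flow cytometry read FL1 (530 nm) and FL3 (>575 nm) over 10,000 events. Areas: C1 necrotic, C2 late apoptotic, C3 viable, C4 early apoptotic.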

[6] = system: pro-caspase 6; experiment: Western blotting analysis of pro-caspase 6; assay type: cell-based, human; conditions: K562, 10 μM, 48 h
In short: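 K562 cells were seeded at 1.5 × 10⁵/well and treated 48 h with 10 μM test compound. Lysate protein was measured by Lowry assay, run on SDS-PAGE and transferred to nitrocellulose. Pro-caspase 3 and 6 were detected with specific alkaline phosphatase-conjugated antibodies. Loading was checked by Ponceau red and β-actin immunoblot, and bands were quantified by densitometry. Blots are representative of at least three experiments.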

[7] = system: K562 cells; experiment: Hoechst 33342 nuclear staining, fluorescence microscopy; assay type: cell-based, human; conditions: 10 μM, 48 h
In short: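 K562 cells were plated at 8 × 10³/well on poly-D-lysine-coated plates and left to adhere overnight. They were prestained with Hoechst 33342 in medium for 30 min, washed with PBS and resuspended in medium, then given test compound or vehicle for 48 h.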

Row | SMILES | inhibition of colchicine binding to tubulin [1] | effects on the assembly of purified tubulin [2] | CC50 [3] | cytotoxicity in NCI screen [3] | pTGI MG_MID [3] | pTGI No. giving positive results [3] | cellular lines with 50% growth inhibition at submicromolar concentrations [3] | morphological changes [4] | necrotic cells [5] | reduction in the level of pro-caspase 6 [6] | nuclear morphology typical of apoptosis [7]
1 | NC(=O)c1cc(Cl)ccc1NC(=O)COc1ccccc1 [Compound 17f, 5-Chloro-2-(2-phenoxyacetamido)benzamide] | negligible effects | negligible effects | > 100 µM | low cytotoxicity | 4.14 | 10 | 3 of 57 | – | – | – | –
2 | NC(=O)c1cc(I)ccc1NC(=O)COc1ccccc1 [Compound 17j, 5-Iodo-2-(2-phenoxyacetamido)benzamide] | negligible effects | negligible effects | > 89.1 µM | low cytotoxicity | 4.45 | 25 | 44 of 56 | remarkable reduction in cell number and cell size | no necrotic cells were detected | −20% | chromatin condensation and nuclear fragmentation
3 | COc1ccc(NC(=O)COc2ccccc2)c(C(N)=O)c1 [Compound 17r, 5-Methoxy-2-(2-phenoxyacetamido)benzamide] | negligible effects | negligible effects | > 97.7 µM | low cytotoxicity | 4.31 | 25 | 30 of 56 | – | – | – | –
4 | COc1cc(NC(=O)COc2ccccc2)c(C(N)=O)cc1OC [Compound 17u, 4,5-Dimethoxy-2-(2-phenoxyacetamido)benzamide] | negligible effects | negligible effects | > 93.3 µM | low cytotoxicity | 4.31 | 23 | 26 of 58 | remarkable reduction in cell number and cell size | – | −50% | chromatin condensation and nuclear fragmentation
